# Reference: ChEMBL document CHEMBL1151684, “Synthesis and antitumoral activity of novel 3-(2-substituted-1,3,4-oxadiazol-5-yl) and 3-(5-substituted-1,2,4-triazol-3-yl) beta-carboline derivatives” (2008)
# What was measured:
# Format in all cases: functional
# K562 = assay: Growth inhibition of human K-562 cells after 48 hrs by sulforhodamine B assay; conditions: K562, 48 h
# How it was run: (§1)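 Sulforhodamine B colorimetric assay following the NCI standard protocol, with doxorubicin as positive control. Each compound was tested at four concentrations in 10-fold dilutions (0.25 to 250). GI50, the concentration giving 50% growth reduction versus untreated control cells, was derived from dose–response curves.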
# [1] = Growth inhibition of human NCI-460 cells after 48 hrs by sulforhodamine B assay; conditions: NCI-460, 48 h; how it was run: as §1
# UACC-62 = assay: Growth inhibition of human UACC-62 cells after 48 hrs by sulforhodamine B assay; conditions: UACC-62, 48 h; how it was run: as §1
# MCF7 = assay: Growth inhibition of human MCF7 cells after 48 hrs by sulforhodamine B assay; conditions: MCF7, 48 h; how it was run: as §1
# OVCAR = assay: Growth inhibition of human OVCAR cells after 48 hrs by sulforhodamine B assay; how it was run: as §1
# [2] = Growth inhibition of human PCO3 cells after 48 hrs by sulforhodamine B assay; conditions: PCO3, 48 h; how it was run: as §1
# HT-29 = assay: Growth inhibition of human HT-29 cells after 48 hrs by sulforhodamine B assay; conditions: HT-29, 48 h; how it was run: as §1
# 786-0 = assay: Growth inhibition of human 786-0 cells after 48 hrs by sulforhodamine B assay; conditions: 786-0, 48 h; for CC50: read-out: LC50 (the source's name); how it was run: as §1
SMILES,GI50 (K562),LC50 (concentration causing 50% net cell kill) (K562),TGI (K562),GI50 [1],TGI [1],GI50 (UACC-62),TGI (UACC-62),GI50 (MCF7),TGI (MCF7),GI50 (OVCAR),TGI (OVCAR),GI50 [2],LC50 (concentration killing 50% of cells) [2],TGI [2],GI50 (HT-29),TGI (HT-29),GI50 (786-0),TGI (786-0),other results
CSc1nnc(-c2cc3c([nH]c4ccccc43)c(-c3ccccc3)n2)o1,0.43 µM,74.7 µM,10.4 µM,3.42 µM,74.7 µM,99.5 µM,> 100 µM,12.2 µM,31.3 µM,0.01 µM,0.1 µM,23.6 µM,> 100 µM,86.6 µM,16.2 µM,> 100 µM,32 µM,> 100 µM,"LC50 (concentration for 50% net cell kill) [1]: > 100 µM; LC50 (concentration killing 50% of cells) (MCF7): > 100 µM; LC50 (concentration killing 50% of the cells, NCI protocol) (OVCAR): 1.6 µM"
COc1ccc(-c2nc(-c3nnc(SC)o3)cc3c2[nH]c2ccccc23)cc1,0.18 µM,–,> 100 µM,1.28 µM,56.6 µM,29.1 µM,> 100 µM,31.2 µM,> 100 µM,2.13 µM,> 100 µM,> 100 µM,–,> 100 µM,> 100 µM,> 100 µM,> 100 µM,> 100 µM,LC50 (concentration for 50% net cell kill) [1]: > 100 µM
S=c1[nH]nc(-c2cc3c([nH]c4ccccc43)c(-c3ccccc3)n2)o1,15.3 µM,> 100 µM,54.4 µM,20.6 µM,> 100 µM,> 100 µM,> 100 µM,25.5 µM,> 100 µM,31.8 µM,> 100 µM,25.5 µM,–,> 100 µM,25.5 µM,> 100 µM,27.9 µM,> 100 µM,–
CSc1nnc(-c2cc3c([nH]c4ccccc43)c(-c3ccc([N+](=O)[O-])cc3)n2)o1,> 100 µM,–,–,> 100 µM,–,> 100 µM,–,> 100 µM,–,> 100 µM,–,> 100 µM,–,–,> 100 µM,–,> 100 µM,–,–
COc1cc(-c2nc(-c3nnc(SC)o3)cc3c2[nH]c2ccccc23)ccc1O,22.6 µM,–,> 100 µM,4.82 µM,> 100 µM,17.8 µM,48.6 µM,12.7 µM,28.1 µM,16.4 µM,59.8 µM,7.53 µM,> 100 µM,39.4 µM,7.31 µM,39.4 µM,15.3 µM,36.3 µM,"LC50 (concentration killing 50% of cells, NCI protocol) (UACC-62): > 100 µM; LC50 (concentration killing 50% of cells) (MCF7): 61.2 µM; LC50 (concentration killing 50% of the cells present at the start) (HT-29): > 100 µM; CC50 (786-0): > 100 µM"
S=c1[nH]nc(-c2cc3c([nH]c4ccccc43)c(-c3ccccc3)n2)[nH]1,3.2 µM,–,–,6.36 µM,–,6.36 µM,–,> 100 µM,–,64.9 µM,–,4.11 µM,–,–,35.5 µM,–,7.56 µM,–,–
Oc1ccc(-c2nc(-c3n[nH]c(=S)o3)cc3c2[nH]c2ccccc23)cc1,21.5 µM,> 100 µM,87 µM,> 100 µM,> 100 µM,> 100 µM,> 100 µM,88.7 µM,> 100 µM,> 100 µM,> 100 µM,81.1 µM,–,> 100 µM,> 100 µM,> 100 µM,94.9 µM,> 100 µM,–
O=[N+]([O-])c1cccc(-c2nc(-c3n[nH]c(=S)o3)cc3c2[nH]c2ccccc23)c1,11 µM,> 100 µM,86.7 µM,73.4 µM,> 100 µM,24.1 µM,> 100 µM,27.9 µM,> 100 µM,22.3 µM,> 100 µM,12.2 µM,> 100 µM,35.7 µM,27.9 µM,> 100 µM,32.4 µM,> 100 µM,–
COc1cc(-c2nc(-c3n[nH]c(=S)o3)cc3c2[nH]c2ccccc23)ccc1O,31.7 µM,–,> 100 µM,89.3 µM,> 100 µM,17.3 µM,47.9 µM,32.2 µM,> 100 µM,5.87 µM,> 100 µM,25.9 µM,> 100 µM,97.3 µM,17.3 µM,> 100 µM,22.4 µM,> 100 µM,"LC50 (concentration killing 50% of cells, NCI protocol) (UACC-62): > 100 µM"
CSc1nnc(-c2cc3c([nH]c4ccccc43)c(-c3ccc(N(C)C)cc3)n2)o1,> 100 µM,–,–,> 100 µM,–,> 100 µM,–,> 100 µM,–,> 100 µM,–,92.6 µM,–,–,87.4 µM,–,> 100 µM,–,–
CSc1nnc(-c2cc3c([nH]c4ccccc43)c(-c3ccccc3Cl)n2)o1,0.17 µM,> 100 µM,68.4 µM,1.64 µM,4.2 µM,15.2 µM,> 100 µM,16.8 µM,51.9 µM,0.01 µM,0.1 µM,1.03 µM,73.5 µM,3.8 µM,8.02 µM,99.6 µM,48.6 µM,> 100 µM,"LC50 (concentration for 50% net cell kill) [1]: > 100 µM; LC50 (concentration killing 50% of cells) (MCF7): > 100 µM; LC50 (concentration killing 50% of the cells, NCI protocol) (OVCAR): 10.1 µM; LC50 (concentration killing 50% of the cells present at the start) (HT-29): > 100 µM"
COc1ccc(-c2nc(-c3n[nH]c(=S)[nH]3)cc3c2[nH]c2ccccc23)cc1,> 100 µM,–,–,0.1 µM,–,66.8 µM,–,> 100 µM,–,> 100 µM,–,> 100 µM,–,–,> 100 µM,–,7.48 µM,–,–
CSc1nnc(-c2cc3c([nH]c4ccccc43)c(-c3ccc(O)cc3)n2)o1,10.8 µM,–,28.8 µM,17.8 µM,73.4 µM,19.1 µM,> 100 µM,7.42 µM,23.4 µM,13.5 µM,35 µM,10.5 µM,59.2 µM,24.8 µM,12.8 µM,35 µM,11.8 µM,24.8 µM,"LC50 (concentration for 50% net cell kill) [1]: > 100 µM; LC50 (concentration killing 50% of cells) (MCF7): 80.3 µM; LC50 (concentration killing 50% of the cells, NCI protocol) (OVCAR): 100 µM; LC50 (concentration killing 50% of the cells present at the start) (HT-29): > 100 µM; CC50 (786-0): 51.9 µM"
S=c1[nH]nc(-c2cc3c([nH]c4ccccc43)c(-c3ccccc3Cl)n2)o1,20.3 µM,> 100 µM,74 µM,20.8 µM,> 100 µM,18.1 µM,80.1 µM,26.9 µM,> 100 µM,45.9 µM,> 100 µM,21.4 µM,–,> 100 µM,17.4 µM,> 100 µM,27.9 µM,> 100 µM,"LC50 (concentration killing 50% of cells, NCI protocol) (UACC-62): > 100 µM"
CN(C)c1ccc(-c2nc(-c3n[nH]c(=S)o3)cc3c2[nH]c2ccccc23)cc1,9.55 µM,–,–,19.1 µM,–,23.8 µM,–,18.8 µM,–,14.7 µM,–,14.7 µM,–,–,40.5 µM,–,14.7 µM,–,–
O=[N+]([O-])c1ccc(-c2nc(-c3n[nH]c(=S)o3)cc3c2[nH]c2ccccc23)cc1,46.7 µM,–,> 100 µM,> 100 µM,> 100 µM,38 µM,> 100 µM,27.6 µM,> 100 µM,> 100 µM,> 100 µM,26 µM,> 100 µM,99.2 µM,31.3 µM,> 100 µM,73.1 µM,> 100 µM,–
CSc1nnc(-c2cc3c([nH]c4ccccc43)c(-c3cccc([N+](=O)[O-])c3)n2)o1,21.3 µM,> 100 µM,81.5 µM,24.5 µM,99.2 µM,16.4 µM,69.4 µM,79.8 µM,> 100 µM,21.3 µM,> 100 µM,44.2 µM,–,> 100 µM,68.1 µM,> 100 µM,> 100 µM,> 100 µM,"LC50 (concentration for 50% net cell kill) [1]: > 100 µM; LC50 (concentration killing 50% of cells, NCI protocol) (UACC-62): > 100 µM"
COc1ccc(-c2nc(-c3n[nH]c(=S)o3)cc3c2[nH]c2ccccc23)cc1,26.4 µM,–,> 100 µM,9.2 µM,> 100 µM,16.8 µM,47.2 µM,24.9 µM,97 µM,> 100 µM,> 100 µM,17.3 µM,> 100 µM,41.1 µM,20.3 µM,55.3 µM,31.6 µM,> 100 µM,"LC50 (concentration killing 50% of cells, NCI protocol) (UACC-62): > 100 µM; LC50 (concentration killing 50% of cells) (MCF7): > 100 µM; LC50 (concentration killing 50% of the cells present at the start) (HT-29): > 100 µM"
